# Measured values published in paper PMC3944088 (ACS chemical biology, 2013).
# Experiments:
# c-MET [1] = experiment: Total c-MET levels in A549 cells; format: cell-based
# In short: (§1)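 A549 cells were treated with the test compound or the reference pan-GSK3 inhibitor BIO (concentrations in μM), then lysates were immunoblotted for PARP-1 cleavage and total c-MET. In parallel, GSK3α and GSK3β were knocked down by siRNA, each alone, both combined, or with one siRNA targeting both, against a non-targeting control. These cells were blotted 72 hours post-transfection.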
# [2] = test system: MV-4–11 and RS4;11 MLL-rearranged leukemia cells; experiment: β-catenin stabilisation and cell cycle in MLL-rearranged leukemia cells; format: cell-based
# [3] = test system: A549, H23 and H1648 NSCLC cell lines; experiment: Dose-response inhibition of cellular viability in NSCLC cell lines; format: cell-based; conditions: for activity in inhibition of cellular viability (dose-response): A549, H23, H1648 NSCLC cell lines
# In short: (§2)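 Viability read by ATP-based luminescence (CellTiter-Glo) after exposure of lung cancer cell lines to the test compound. For the GSK3 comparison in A549 cells, the known pan-GSK3 inhibitors BIO and LiCl were run alongside. Enantiomers were compared in A549 and H1648 cells.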
# [4] = test system: panel of 24 KRAS-mutant and wild-type lung cancer cell lines; experiment: Cell viability screen across a panel of 24 lung cancer cell lines; format: cell-based; conditions: 0.5 and 2.5 μM
# In short: as §2
# GSK3β = GSK3β (Homo sapiens, UniProt P49841); experiment: In vitro kinase inhibition assay GSK3β; format: biochemical; conditions: Millipore and Reaction Biology platforms
# Chain of GSK3β (P49841 whole entry): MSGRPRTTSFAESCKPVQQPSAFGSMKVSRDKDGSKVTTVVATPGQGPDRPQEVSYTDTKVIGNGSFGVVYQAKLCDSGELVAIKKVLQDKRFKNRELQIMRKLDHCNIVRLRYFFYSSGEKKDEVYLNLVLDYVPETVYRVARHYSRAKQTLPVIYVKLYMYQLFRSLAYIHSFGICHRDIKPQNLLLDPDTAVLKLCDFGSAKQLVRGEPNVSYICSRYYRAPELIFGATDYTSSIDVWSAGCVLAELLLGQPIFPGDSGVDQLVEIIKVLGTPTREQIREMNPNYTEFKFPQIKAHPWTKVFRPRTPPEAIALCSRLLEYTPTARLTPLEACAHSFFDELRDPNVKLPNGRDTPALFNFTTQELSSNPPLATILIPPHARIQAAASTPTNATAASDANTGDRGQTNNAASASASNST
# c-MET [5] = target: T1, c-MET (Homo sapiens, UniProt P08581); experiment: In vitro kinase inhibition c-MET; format: biochemical
# T1 sequence (P08581 25-1390): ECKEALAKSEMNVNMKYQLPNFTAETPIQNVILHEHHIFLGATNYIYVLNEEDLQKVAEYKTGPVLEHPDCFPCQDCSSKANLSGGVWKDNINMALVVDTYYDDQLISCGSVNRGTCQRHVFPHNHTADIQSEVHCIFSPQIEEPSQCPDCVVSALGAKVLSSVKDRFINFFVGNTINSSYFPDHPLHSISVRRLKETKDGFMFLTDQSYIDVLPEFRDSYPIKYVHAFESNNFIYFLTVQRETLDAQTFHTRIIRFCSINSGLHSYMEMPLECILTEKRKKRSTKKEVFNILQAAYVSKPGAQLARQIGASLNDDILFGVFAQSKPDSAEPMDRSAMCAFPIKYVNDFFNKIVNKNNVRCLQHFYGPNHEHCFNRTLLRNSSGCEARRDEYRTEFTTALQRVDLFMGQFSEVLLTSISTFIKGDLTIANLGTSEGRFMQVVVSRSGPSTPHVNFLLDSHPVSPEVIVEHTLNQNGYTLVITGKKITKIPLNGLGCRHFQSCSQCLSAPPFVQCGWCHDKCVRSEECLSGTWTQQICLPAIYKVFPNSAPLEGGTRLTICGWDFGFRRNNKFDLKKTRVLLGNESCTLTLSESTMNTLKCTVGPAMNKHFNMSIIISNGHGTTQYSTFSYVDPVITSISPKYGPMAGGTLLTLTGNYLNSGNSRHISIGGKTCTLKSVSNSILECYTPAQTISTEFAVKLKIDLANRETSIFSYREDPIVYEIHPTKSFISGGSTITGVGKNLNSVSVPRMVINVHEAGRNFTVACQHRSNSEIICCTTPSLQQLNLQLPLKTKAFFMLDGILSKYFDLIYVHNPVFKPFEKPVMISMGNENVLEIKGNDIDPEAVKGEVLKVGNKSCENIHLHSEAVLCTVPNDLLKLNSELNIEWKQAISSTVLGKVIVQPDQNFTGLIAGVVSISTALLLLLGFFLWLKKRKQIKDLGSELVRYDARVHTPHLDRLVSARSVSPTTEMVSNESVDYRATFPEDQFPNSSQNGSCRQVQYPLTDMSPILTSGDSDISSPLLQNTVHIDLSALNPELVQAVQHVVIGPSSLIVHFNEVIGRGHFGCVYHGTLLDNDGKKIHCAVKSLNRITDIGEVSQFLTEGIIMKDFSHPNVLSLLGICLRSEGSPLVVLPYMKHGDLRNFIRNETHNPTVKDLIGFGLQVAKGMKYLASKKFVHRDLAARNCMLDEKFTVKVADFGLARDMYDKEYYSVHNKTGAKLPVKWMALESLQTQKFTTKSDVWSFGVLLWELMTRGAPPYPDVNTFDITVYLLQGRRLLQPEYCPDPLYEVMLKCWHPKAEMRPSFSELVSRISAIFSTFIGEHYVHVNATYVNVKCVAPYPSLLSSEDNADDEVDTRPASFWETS
# c-MET [6] = target: T1, c-MET; experiment: c-MET autophosphorylation in A549 cells; format: cell-based; conditions: 30 minute treatment, 250 nM for crizotinib, PHA-665752, PF-04217903
# A549 cells [7] = experiment: Apoptosis by PARP-1 cleavage in A549 cells; format: cell-based
# In short: as §1
# [8] = test system: MV-4–11 MLL-rearranged leukemia cells; experiment: Viability of MV-4–11 MLL-rearranged leukemia cells; format: cell-based; conditions: MV-4–11 cells
# GSK3α = GSK3α (Homo sapiens, UniProt P49840); experiment: In vitro kinase inhibition assay GSK3α; format: biochemical; conditions: Millipore and Reaction Biology platforms
# Chain of GSK3α (P49840 whole entry): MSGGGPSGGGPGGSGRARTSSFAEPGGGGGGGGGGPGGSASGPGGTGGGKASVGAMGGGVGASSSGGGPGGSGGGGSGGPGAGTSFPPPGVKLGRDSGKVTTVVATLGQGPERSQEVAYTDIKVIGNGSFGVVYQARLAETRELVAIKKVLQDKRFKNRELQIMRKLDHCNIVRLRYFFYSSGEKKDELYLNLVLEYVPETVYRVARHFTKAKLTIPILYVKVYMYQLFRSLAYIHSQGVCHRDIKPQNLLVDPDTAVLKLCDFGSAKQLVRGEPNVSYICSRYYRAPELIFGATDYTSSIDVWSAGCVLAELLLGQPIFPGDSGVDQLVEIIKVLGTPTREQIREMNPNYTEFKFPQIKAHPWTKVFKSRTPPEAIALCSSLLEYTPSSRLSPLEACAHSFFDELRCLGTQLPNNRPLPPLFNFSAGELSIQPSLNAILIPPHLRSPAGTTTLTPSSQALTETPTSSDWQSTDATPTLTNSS
# A549 cells [9] = experiment: Cell cycle analysis in A549 cells; format: cell-based
# [10] = test system: RS4;11 MLL-rearranged leukemia cells; experiment: Viability of RS4; format: cell-based; conditions: RS4;11 cells
# β-catenin = experiment: Total β-catenin levels in A549 cells; format: cell-based; conditions: A549 cells after treatment
# A549 NSCLC cells = experiment: Cell viability of A549 NSCLC cells with GSK3 inhibitors; format: cell-based
# In short: as §2
# c-MET [11] = target: T1, c-MET; conditions: reported ref 8, 17; cited from earlier work
structure (smiles),measurement,setting,value
O=C1NC(=O)[C@@H](c2cn3c4c(cccc24)CCC3)[C@@H]1c1c[nH]c2ccccc12 [tivantinib],c-MET levels upon treatment,c-MET [1],decreased c-MET levels
same,cell cycle effect,[2],induced G1 cell cycle arrest
same,β-catenin stabilisation,[2],stabilized β-catenin
same,IC50,[3]; read-out: IC50 for inhibition of cellular viability,~500 nM
same,effect on cellular viability across lung cancer cell line panel,[4],inhibited the viability of the majority of these
same,IC50 for inhibition of GSK3β in vitro kinase activity,GSK3β,upper nanomolar range
same,inhibition of c-MET (in vitro kinase),c-MET [5],only weakly inhibited
same,inhibition of c-MET autophosphorylation,c-MET [6],essentially no effect
same,apoptosis indicated by PARP-1 cleavage,A549 cells [7],induce apoptosis
same,inhibition of viability,[8],potently inhibited viability
same,IC50 for inhibition of GSK3α in vitro kinase activity,GSK3α,upper nanomolar range
same,cell cycle effect,A549 cells [9],G2/M cell cycle arrest
same,inhibition of viability,[10],potently inhibited viability
same,total β-catenin levels,β-catenin,increase in total β-catenin levels
[Cl-].[Li+] [LiCl],antiproliferative activity in A549 cells,A549 NSCLC cells,showed antiproliferative activity
same,potency range of antiproliferative activity,A549 NSCLC cells,low millimolar activity
COc1cc2nccc(Oc3ccc(NC(=O)C4(C(=O)Nc5ccc(F)cc5)CC4)cc3)c2cc1OC [cabozantinib],effect on cellular viability across lung cancer cell line panel,[4],no significant effects
Cc1[nH]c(/C=C2\C(=O)Nc3ccc(S(=O)(=O)Cc4c(Cl)cccc4Cl)cc32)c(C)c1C(=O)N1CCC[C@@H]1CN1CCCC1 [PHA-665752],inhibition of c-MET autophosphorylation,c-MET [6],effectively inhibited
"O=C1NC(=O)[C@H](c2cn3c4c(cccc24)CCC3)[C@H]1c1c[nH]c2ccccc12 [compound 7, (+)-3S,4S-tivantinib]",activity in (−)-tivantinib-sensitive cell lines (cellular viability),"[3]; A549 and H1648 cells, compared with (−)-tivantinib",substantially weaker activity
same,IC50 for inhibition of GSK3β in vitro kinase activity,GSK3β,significantly weaker inhibitor
same,IC50 for inhibition of GSK3α in vitro kinase activity,GSK3α,significantly weaker inhibitor
same,activity against c-MET,c-MET [11],inactive
O=C1Nc2cc(Br)ccc2/C1=C1/Nc2ccccc2/C1=N\O [BIO],c-MET levels upon treatment,c-MET [1],decreased c-MET levels
same,apoptosis indicated by PARP-1 cleavage,A549 cells [7],"able to induce apoptosis in A549 cells, albeit slightly delayed"
same,antiproliferative activity in A549 cells,A549 NSCLC cells,showed antiproliferative activity
OCCn1cc(-c2cnc3nnn(Cc4ccc5ncccc5c4)c3n2)cn1 [PF-04217903],activity in inhibition of cellular viability (dose-response),[3],no measurable
same,effect on cellular viability across lung cancer cell line panel,[4],no significant effects
C[C@@H](Oc1cc(-c2cnn(C3CCNCC3)c2)cnc1N)c1c(Cl)ccc(F)c1Cl [crizotinib],activity in inhibition of cellular viability (dose-response),[3],only weak activity
same,effect on cellular viability across lung cancer cell line panel,[4],no significant effects
